Source: PubChem (several laboratories)
Shown are actives, neighbours in structure and some others; about 3% of the full set was active somewhere.
PLCb3 inh = blocks human PLC-beta3 enzyme activity. inhibition, % at 12.2 µM. Purified PLC-beta3, fluorogenic substrate, fluorescence. Q01970. 370,000 compounds, 0.18% hits; in the data active = inhibition above about 11%;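 note: 0% = median of compound wells on plate and 100% = full blocker control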
PLC-gamma1 inh = blocks human PLC-gamma1 enzyme activity; inhibition, % at 12.2 µM; 370,000 compounds, 0.84% hits; P19174; purified PLC-gamma1, fluorogenic substrate, fluorescence
proKLK7 act = activates the human kallikrein-7 zymogen; purified proKLK7, EDANS-DABCYL substrate fluorescence; 100% is mature enzyme control, 0% vehicle; activation, % at 7 µM; 370,000 compounds, 0.9% hits;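 active = activation above the mean of all tested compounds plus 3 SD, computed per campaign excluding outliers beyond control limits, cut at about 13% in these data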
NRP1-CendR mod = alters CendR peptide binding to human NRP-1; O14786; FAM-RPARPAR peptide binding to NRP-1, fluorescence polarization; inhibition, % at 25 µM; 360,000 compounds, 0.85% hits;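 active = inhibition or corrected inhibition above about 18%, plus a signal ratio from 0.5 to 1.5, limit read from the data, passing the limit was not always enough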
Tn7 DDE FP = disrupts Tn7 cyclic peptide binding to fibrin D-Dimer-E complex; AID 720508; inhibition, % at 8.3 µM; FP displacement of FITC-Tn7 peptide from fibrin DD(E); 0% = median of compound wells per plate; 370,000 compounds, 0.13% hits;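 active = inhibition above the mean of compounds falling within the control limits plus 3 SD of them, cut at about 14% in these data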;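 note: 0% = plate median of compound wells and 100% = 10 µM Aha-Tn7 peptide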
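Assay system: human fibrin DD(E). Input: DD(E) 2 µM final. Medium: Tris buffer with calcium and detergent, pH 7.8. Compound dosing: single point at 8.3 µM. Timing: 10 min plus 3 h, room temperature. Technique: fluorescence polarization of the labelled Tn7 tracer. Read-out: percent inhibition. Replicates: singlicate testing.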
Tn6 DDE FP = disrupts Tn6 cyclic peptide binding to fibrin D-Dimer-E complex; P02675; Fibrin DD(E) TRITC-Tn6 fluorescence polarization displacement; inhibition, % at 8.3 µM; 370,000 compounds, 0.21% hits;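 active = inhibition above a per-campaign cutoff: mean of compounds within control limits plus 3 SD, cut at about 15% in these data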;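 note: 0% = median of all compound wells on the plate and 100% = blocking peptide control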
PLCgamma1 ctr = PLC-gamma1 inhibition, counter-screen for PLC-beta3 hits | shares compounds with PLC-gamma1 inh | purified PLC-gamma1, fluorogenic substrate, fluorescence | inhibition, % at 12.3 µM | 3,300 compounds, 3.1% hits
PLCbeta3 conf = human PLC-beta3 inhibition, confirmation; inhibition, % at 12.3 µM; shares compounds with PLC-gamma1 inh; purified PLC-beta3, fluorogenic substrate fluorescence; 3,300 compounds, 1% hits; in the data active = inhibition above about 11%
* marks the source's active call; other numbers are inactive results; i = inactive; nt = no result given. Cut-off read from the data, not from the text of the source, unless noted: active = inhibition above about 9.5%; inactive = the rest.

SMILES | PLCb3 inh | PLC-gamma1 inh | proKLK7 act | NRP1-CendR mod | Tn7 DDE FP | Tn6 DDE FP | PLCgamma1 ctr | PLCbeta3 conf
COC(=O)NCc1ccc(Cl)c(Cl)c1 | 2 | 12* | 0 | 6 | 0 | -5 | -7 | -3
CN1C(C(=O)Nc2cccc(O)c2)=CC(c2cccs2)=NS1(=O)=O | 6 | 10* | -1 | 8 | -4 | -3 | 7 | 3
CC(=O)Nc1sc2c(c1-c1nc3ccccc3s1)CCN(C)C2 | i | i | nt | nt | 7 | -2 | nt | nt
CN1C(=O)N(CC(=O)Nc2cccc(S(=O)(=O)N(C)c3ccccc3)c2)C(=O)C12CCCCC2 | 0 | 14* | 1 | -1 | -9 | -8 | -4 | -3
CSc1nnc(-c2cc(C)on2)n1-c1ccccc1 | -3 | 11* | 0 | 3 | -3 | -2 | 0 | 2
O=c1cc(-c2ccccc2Cl)oc2cccc(O)c12 | 1 | 5 | 0 | 3 | -2 | 0 | nt | nt
COCOc1cccc(CN2CCC2(C)C(=O)Nc2ccc(C)cc2)c1 (configuration not stated) | 0 | 13* | 0 | -10 | -6 | 7 | -7 | -5
CCN(CC)c1nc(N)c([N+](=O)[O-])c(NCCO)n1 | 8 | 10* | 1 | -5 | 1 | -10 | -1 | 5
CN(C)[C@H]1CCN([C@@H]2CS(=O)(=O)N[C@H]2COCc2ccccc2)C1 | 0 | 0 | 0 | -1 | 0 | -1 | nt | nt
CC(=O)c1cccc(NC(=O)C2=CC(c3cccs3)=NS(=O)(=O)N2C)c1 | -7 | -3 | 1 | 2 | -1 | 10 | nt | nt
COc1ccc(C(=O)Nc2ccc3c(c2)nc(CN2CCN(C(C)=O)CC2)n3C)cc1 | 11* | 8 | 0 | -13 | 0 | 4 | 0 | -1
CC(=O)OC12CCCN(C1)/C(=C/c1cccnc1)C2 (configuration not stated) | 0 | -2 | 0 | nt | -2 | 5 | nt | nt
C[C@H]1CNC(=O)C(=O)N1C[C@H](Cc1ccc(O)cc1)NC(=O)CC12CC3CC(CC(C3)C1)C2 | 12* | 5 | 0 | -3 | -11 | -1 | -6 | 2
CCN(C(=O)COC(=O)C1=COCCO1)c1ccccc1 | -3 | 3 | 0 | 13 | 0 | 8 | nt | nt
O=C(Nc1ccccc1)C1C2CCC3C(CCC21)C3(Cl)Cl (configuration not stated) | 8 | 11* | 1 | 17 | 8 | 4 | 0 | -1
CCn1c(NC(=O)c2ccccc2)nc2ccccc21 | -13 | -5 | 0 | -5 | 7 | 0 | nt | nt
O=C(Cn1c(=O)c2cccn2c2cccnc21)NCCCN1CCN(c2ccc(Cl)cc2)CC1 | 4 | -1 | nt | nt | -1 | 1 | nt | nt
COc1ccc(CCNC(=O)Nc2ccc3c(c2)[C@@]2(CC(=O)N(CC(C)C)C2c2ccccc2)C(=O)N3C)cc1OC (some centres not stated) | 0 | -1 | 0 | nt | 6 | 1 | nt | nt
O=C(Nc1nnc(Cc2ccccc2)s1)c1ccccc1 | -7 | -1 | 0 | -2 | 0 | 6 | nt | nt
COc1ccc2c(C)cc(=O)oc2c1C | -36 | -18 | 0 | 4 | 5 | -4 | nt | nt
Cc1cc(C(=O)OCCCN(C)C2CN(Cc3cn(Cc4ccccc4C(F)(F)F)nn3)S(=O)(=O)C2)no1 (configuration not stated) | 2 | 2 | -1 | nt | -2 | -2 | nt | nt
C=CCC[C@@H](Cc1ccc(F)cc1)C(=O)OC[C@@H](NC(=O)[C@@H](CC=C)CC(=O)N[C@H](CO)Cc1ccccc1)C(C)(C)C | 8 | 11* | 0 | 5 | 1 | -5 | -4 | 4
Cc1ccc(NC(=S)N(N)CCO)cc1 | 5 | 12* | 0 | 5 | 2 | -1 | 0 | -1
COc1cccc(NC(=O)Nc2c(-c3ccc(F)cc3)nc3ncccn23)c1 | -397 | -325 | 2 | nt | 3 | 0 | nt | nt
CCO[C@H]1OC(C(=O)Nc2ccccc2)=C[C@@H](c2ccc(C(F)(F)F)cc2)[C@@H]1CCCO | 7 | 10* | 0 | -3 | -2 | -3 | -3 | 4
SMILES | PLCb3 inh | PLC-gamma1 inh | proKLK7 act | NRP1-CendR mod | Tn7 DDE FP | Tn6 DDE FP | PLCgamma1 ctr | PLCbeta3 conf
CN(C)S(=O)(=O)c1cccc(C(=O)NCC(C)(C)CNC(=O)c2cccc(S(=O)(=O)N(C)C)c2)c1 | -2 | 9.9* | 1 | 2 | -4 | 2 | 8 | 2
CCN(CC)C(=O)Cn1cc(S(=O)(=O)CC(=O)Nc2ccc3c(c2)OCCO3)c2ccccc21 | -2 | 1 | 0 | -4 | -5 | 7 | nt | nt
COc1ccccc1NC(=S)OCCN1CCCC12CCC(c1ccccc1)CC2 (configuration not stated) | -4 | 4 | nt | nt | -7 | -5 | nt | nt
CCCCOc1ccc(Br)cc1CSC(=N)N | -2 | 10* | 0 | 6 | -5 | -6 | -2 | 0
COC(=O)[C@]12C[C@H](CC(=O)NCc3cccs3)C(=O)N(Cc3ccc(Cl)cc3Cl)C1=C[C@H](COCc1ccccc1)O[C@@H]2C | 1 | 1 | 0 | nt | 1 | 2 | nt | nt
CCNC(=O)C/C(C)=N/NC(=O)C1CCCCC1 | 8 | 11* | 0 | -8 | -2 | 5 | 0 | -1
COc1ccc([N+](=O)[O-])cc1NS(=O)(=O)c1cc(C(=O)O)ccc1OC | -3 | 9.5* | 0 | -2 | -5 | -5 | -2 | -1
N#C/C(=C\c1ccccc1)C(=O)N1CCC(C(N)=O)CC1 | 4 | 1 | 0 | 0 | -5 | 6 | nt | nt
NC1(CO)COC(c2ccccc2)OC1 (configuration not stated) | 12* | 6 | 0 | 4 | -4 | 9 | -8 | -3
COc1ccc(CCN(C)C(=O)CN2C(=O)NC3(CCCc4ccccc43)C2=O)cc1OC (configuration not stated) | -4 | 12* | 0 | -2 | -4 | -6 | -8 | -74
COc1ccc(/C=N/Nc2nnc(Cc3ccc(OC)c(OC)c3)c(=O)[nH]2)cc1 | 9 | 14* | 0 | 1 | -8 | 7 | -1 | -4
O=C(O)c1ccc(-n2c(-c3cc(-c4ccco4)[nH]n3)n[nH]c2=S)cc1 | 9 | 31* | 0 | -94 | -1 | 9 | 23* | 10
